Experimental data from different studies.
Lines come from different studies, so protocols differ.
Target: Dual specificity mitogen-activated protein kinase kinase 5 (MAP2K5, Homo sapiens, UniProt Q13163)
One construct used (Q13163 1-448): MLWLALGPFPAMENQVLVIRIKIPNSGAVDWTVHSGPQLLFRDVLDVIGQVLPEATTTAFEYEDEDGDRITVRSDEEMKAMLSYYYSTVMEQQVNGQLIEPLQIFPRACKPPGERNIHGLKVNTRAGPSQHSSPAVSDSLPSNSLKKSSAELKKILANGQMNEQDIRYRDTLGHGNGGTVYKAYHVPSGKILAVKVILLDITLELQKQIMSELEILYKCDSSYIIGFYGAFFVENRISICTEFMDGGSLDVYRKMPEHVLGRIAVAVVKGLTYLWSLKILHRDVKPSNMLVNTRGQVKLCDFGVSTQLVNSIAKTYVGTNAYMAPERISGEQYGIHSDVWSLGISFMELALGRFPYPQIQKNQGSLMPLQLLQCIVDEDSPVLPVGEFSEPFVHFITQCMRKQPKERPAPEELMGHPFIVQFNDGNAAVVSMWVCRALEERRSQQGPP

The inhibition of `COc1cccc2c(NCc3ccccc3)nc(-n3c(N)nc4ccccc43)nc12` is reported as 6.7% (target engagement in cells, inhibitor, chemoproteomics; 20 mM).
`CC(C)(O)c1cncc(-c2nc3ccc(F)cc3n2C2CC2)c1` gave a remaining binding of 100% (cell-free assay, competition with immobilised ligand; 1 µM).
`CC(C)(C)c1nc2c(s1)c1nc(N)ncc1c1ccc(NS(=O)(=O)c3c(F)cccc3F)c(F)c12` has a remaining activity of 80% (enzyme activity, inhibitor, radiometric; 1 µM).
`Nc1ncnc2occ(-c3ccc(NC(=O)Nc4cc(C(F)(F)F)ccc4F)cc3)c12` gave a remaining signal of 0.15% (cell-free assay, inhibitor; 20 µM).
`Cc1sc(C(=O)NC2COC2)cc1-n1cc(NC(=O)Nc2c(F)cccc2Cl)cn1` gave a remaining activity of 96.8% (enzyme activity, inhibitor; 10 µM).
The remaining activity of `Cc1ccc(C(=O)Nc2ccc(CN3CCN(C)CC3)c(C(F)(F)F)c2)cc1C#Cc1cnc2cccnn12` is reported as 2.4% (enzyme activity, inhibitor; 23.5 nM).
`CC1=C(C#N)C(c2ccc3c(c2)c(NC(=O)c2ccccc2C)nn3C)C(C#N)=C(C)N1` has a remaining binding of 79% (cell-free assay, competition with immobilised ligand; 1 µM).
`O=C(Nc1cnn(-c2csc(C(=O)NC3COC3)c2)c1)Nc1ccccc1Cl` gave a remaining activity of 98.2% (enzyme activity, inhibitor; 5 µM).
`CC(C)(C)c1nc(-c2cccc(NS(=O)(=O)c3c(F)cccc3F)c2F)c(-c2ccnc(N)n2)s1` gave a remaining activity of 90% (enzyme activity, inhibitor, radiometric; 1 µM).
With `CCCCNc1ncc2c(-c3ccc(F)cc3)nn(C[C@H]3CC[C@H](N)CC3)c2n1` the inhibition was 83% (target engagement in cells, inhibitor, chemoproteomics; 20 mM).
